From ChEMBL document CHEMBL5230171, “Expanding the structure-activity relationships of alkynyl diphenylurea scaffold as promising antibacterial agents” (RSC Med Chem, 2023) come the findings set out here.

For data set [1], the system named is Staphylococcus aureus. The experiment in a line: Antibacterial activity against vancomycin resistant Staphylococcus aureus 12 assessed as inhibition of bacterial growth at 0.5 ug/ml incubated for 18 to 20 hrs by CLSI protocol based broth microdilution method. Format: functional, organism-based. The conditions noted are these: dose 0.5 µg/ml, time 18-20 hrs. For orientation: Broth dilution looks for growth in wells or tubes with falling amounts of substance.

In data set [2] the test system is Staphylococcus aureus. Nature of the data set: Antibacterial activity against methicillin sensitive Staphylococcus aureus 107 assessed as inhibition of bacterial growth at 0.5 ug/ml incubated for 18 to 20 hrs by CLSI protocol based broth microdilution method. Format: functional, organism-based. The conditions noted are these: dose 0.5 µg/ml, time 18-20 hrs. An outline of the steps:
(§1)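 Staphylococcal and E. coli strains were diluted from a 0.5 McFarland suspension in cation-adjusted Mueller Hinton broth to ~5 × 10^5 CFU mL−1. They were incubated with serial dilutions of test agent in broth microdilution, and the MIC was recorded.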

For data set [3], the system named is Staphylococcus aureus. Nature of the data set: Antibacterial activity against methicillin resistant Staphylococcus aureus 384 assessed as inhibition of bacterial growth at 0.5 ug/ml incubated for 18 to 20 hrs by CLSI protocol based broth microdilution method. The settings on record: dose 0.5 µg/ml, time 18-20 hrs. The data set is classed as functional, organism-based.

The test system of data set [4] is Staphylococcus aureus. The experiment in a line: Post antibiotic effect against methicillin resistant Staphylococcus aureus NRS384 USA300 assessed as time required for 1 log10 increase in CFU at 5 times of MIC incubated for 2 hrs followed by replacement with drug free medium and measured after 18-24 hrs. The data set is classed as functional. An outline of the steps: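 MRSA USA300 at ~10^6 CFU mL−1 was exposed for 2 h to 5× MIC of test agent, with vancomycin or DMSO as controls. Drug was removed by 1:1000 dilution in fresh TSB. Cultures were incubated at 37 °C with 180 rpm shaking and sampled hourly for 8 h, with viable counts on MSA read after 18–24 h. PAE = T − C, where T and C are the times for a 1 log10 rise in the test and control cultures.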

For data set [5], the system named is Staphylococcus aureus. The experiment in a line: Antibacterial activity against methicillin resistant Staphylococcus aureus 386 assessed as inhibition of bacterial growth at 0.5 ug/ml incubated for 18 to 20 hrs by CLSI protocol based broth microdilution method. The data set is classed as functional, organism-based. The settings on record: dose 0.5 µg/ml, time 18-20 hrs.

Data set [6] has as its system Staphylococcus aureus. The experiment in a line: Antibacterial activity against methicillin resistant Staphylococcus aureus 119 assessed as inhibition of bacterial growth at 0.5 ug/ml incubated for 18 to 20 hrs by CLSI protocol based broth microdilution method. The conditions noted are these: dose 0.5 µg/ml, time 18-20 hrs. Format: functional, organism-based.
In data set [7] the test system is Staphylococcus aureus. Nature of the data set: Antibacterial activity against vancomycin resistant Staphylococcus aureus 10 assessed as inhibition of bacterial growth at 0.5 ug/ml incubated for 18 to 20 hrs by CLSI protocol based broth microdilution method. The data set is classed as functional, organism-based. The settings on record: dose 0.5 µg/ml, time 18-20 hrs.

In data set [8] the test system is Staphylococcus aureus. Nature of the data set: Antibacterial activity against vancomycin resistant Staphylococcus aureus 9 assessed as inhibition of bacterial growth at 0.5 ug/ml incubated for 18 to 20 hrs by CLSI protocol based broth microdilution method. Format: functional, organism-based. The settings on record: dose 0.5 µg/ml, time 18-20 hrs.
In data set [9] the test system is Staphylococcus aureus. The experiment in a line: Antibacterial activity against methicillin resistant Staphylococcus aureus 385 assessed as inhibition of bacterial growth at 0.5 ug/ml incubated for 18 to 20 hrs by CLSI protocol based broth microdilution method. The data set is classed as functional, organism-based. The conditions noted are these: dose 0.5 µg/ml, time 18-20 hrs.

In data set [10] the test system is Staphylococcus aureus. Nature of the data set: Antibacterial activity against methicillin resistant Staphylococcus aureus 123 assessed as inhibition of bacterial growth at 0.5 ug/ml incubated for 18 to 20 hrs by CLSI protocol based broth microdilution method. The data set is classed as functional, organism-based. The settings on record: dose 0.5 µg/ml, time 18-20 hrs.

Data set [11] has as its system Staphylococcus aureus. The experiment in a line: Antibacterial activity against methicillin sensitive Staphylococcus aureus 6538 assessed as inhibition of bacterial growth at 0.5 ug/ml incubated for 18 to 20 hrs by CLSI protocol based broth microdilution method. The data set is classed as functional, organism-based. The conditions noted are these: dose 0.5 µg/ml, time 18-20 hrs. In outline: as §1

Data set [12] can be described thus: Cytotoxicity against human HaCaT cells assessed as tolerance by measuring cell viability at 64 ug/ml incubated for 24 hrs by MTS assay relative to control. Format: toxicity, cell-based. The conditions noted are these: at 64 µg/mL, read-out: Activity. An outline of the steps:
(§2)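 Vero or HaCaT cells were exposed to 32, 64 and 128 μg mL−1 compound in triplicate for 24 h at 37 °C, 5% CO2, with a DMSO control. MTS was then added for 4 h and OD490 read. Analysis used two-way ANOVA with Dunnett's post hoc test (p < 0.05).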

Data set [13] in a line: Cytotoxicity against African green monkey Vero cells assessed as tolerance by measuring cell viability upto 128 ug/ml incubated for 24 hrs by MTS assay relative to control. Format: toxicity, cell-based. The conditions noted are these: chlorocebus sabaeus, up to 128 µg/mL, read-out: Activity. An outline of the steps:
as §2
A general note: Tetrazolium assays rely on reduction of a dye to a coloured formazan, in cell work by metabolically active cells.

The test system of a further data set is Escherichia coli. Nature of the data set: Antibacterial activity against Escherichia coli JW55031 assessed as inhibition of bacterial growth incubated for 18 to 20 hrs by CLSI protocol based broth microdilution method. The conditions noted are these: time 18-20 hrs. Format: functional. An outline of the steps: as §1
In data set [14] the test system is Staphylococcus aureus. The experiment in a line: Antibacterial activity against methicillin resistant Staphylococcus aureus NRS384 USA300 assessed as inhibition of bacterial growth incubated for 18 to 20 hrs by CLSI protocol based broth microdilution method. The settings on record: time 18-20 hrs. Format: functional. An outline of the steps: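 Broth microdilution against staphylococcal clinical isolates. Each strain was prepared as a 0.5 McFarland suspension and diluted in cation-adjusted Mueller Hinton broth to ~5 × 10^5 CFU mL−1. Serial dilutions of test agents in DMSO stock were incubated with the bacteria, and the MIC was recorded.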

Another data set deals with Clostridioides difficile. Nature of the data set: Antibacterial activity against Clostridioides difficile ATCC BAA 1870 assessed as inhibition of bacterial growth incubated for 18 to 20 hrs by CLSI protocol based broth microdilution method. The data set is classed as functional. The settings on record: time 18-20 hrs. An outline of the steps:
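C. difficile was diluted from a 0.5 McFarland suspension in BHI supplemented with hemin and vitamin K. It was incubated with serial dilutions of test agent in broth microdilution, and the MIC was recorded.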

Molecules are shown by their SMILES. Activity calls are given as the source filed them. The calls are words filed in the database; no cut-off is given here. Some results are limits rather than exact numbers.

`CN[C@H](CC(C)C)C(=O)N[C@H]1C(=O)N[C@@H](CC(N)=O)C(=O)N[C@H]2C(=O)N[C@H]3C(=O)N[C@H](C(=O)N[C@H](C(=O)O)c4cc(O)cc(O)c4-c4cc3ccc4O)[C@H](O)c3ccc(c(Cl)c3)Oc3cc2cc(c3O[C@@H]2O[C@H](CO)[C@@H](O)[C@H](O)[C@H]2O[C@H]2C[C@](C)(N)[C@H](O)[C@H](C)O2)Oc2ccc(cc2Cl)[C@H]1O` [VANCOMYCIN]: the outcome in the data set with Staphylococcus aureus [1], in the data set with Staphylococcus aureus [2], with Staphylococcus aureus [3], in the data set on Staphylococcus aureus [5], with Staphylococcus aureus [6] and in the data set on Staphylococcus aureus [7] was Active. The result in the data set on Staphylococcus aureus [8], with Staphylococcus aureus [9], with Staphylococcus aureus [10] and in the data set on Staphylococcus aureus [11] was Active. Besides, the Time with Staphylococcus aureus [4] stood at 4 h.
In the case of `C/C(=N\NC(=N)N)c1ccc(NC(=O)Nc2ccc(C#CC3(N)CCCCC3)cc2)cc1`, the result with Staphylococcus aureus [1], in the data set on Staphylococcus aureus [2], in the data set on Staphylococcus aureus [3], in the data set on Staphylococcus aureus [5], in the data set on Staphylococcus aureus [6] and in the data set with Staphylococcus aureus [7] was Active. Further, the outcome in the data set with Staphylococcus aureus [8], in the data set with Staphylococcus aureus [9], with Staphylococcus aureus [10] and in the data set with Staphylococcus aureus [11] was Active. For the same molecule, the viability at 24 h, 64 ug/ml in data set [12] is 100%. For the same molecule, in data set [13], the viability at 24 h turned out to be 100%.
For orientation: MIC means the lowest concentration found to suppress growth. Consider `C/C(=N\NC(=N)N)c1ccc(NC(=O)Nc2ccc(C#CC3CC3)cc2)cc1`, for which the minimal inhibitory concentration (MIC) in the data set with Escherichia coli, in the data set with Staphylococcus aureus [14] and in the data set on Clostridioides difficile was at least 64 mg/L each time.
